Test results: ChEMBL document CHEMBL4043282, “Discovery of the First Potent, Selective, and Orally Bioavailable Signal Peptide Peptidase-Like 2a (SPPL2a) Inhibitor Displaying Pronounced Immunomodulatory Effects In Vivo” (J Med Chem, 2018)
Blank lines part the entries; values can stand above or below the molecule they belong to. Activity calls are given as the source filed them. The rule behind the calls is not given here.

What was measured:
[1] = tested on: Plasma; experiment: Cmin in mouse plasma at 10 mg/kg, po bid administered at 8 and 16 hrs dosing interval between first and second dose respectively for 11 days measured predose on day 12 by LC/MS/MS analysis; format: ADME, organism-based; conditions: in vivo, read-out: Cmin
How it was run: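 Mice gavaged bid in 0.5% MC:0.5% Tween or PEG:D5W 3:1; trough sample taken before the morning dose; 50 μL retro-orbital blood into LiHep tubes, kept on ice, plasma separated at 2823g for 5 min, stored at −20 °C until analysis.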

[2] = tested on: Mus musculus; experiment: In vivo inhibition of SPPL2a in mouse assessed as accumulation of CD74/p8 in splenocyte lysate at 1 to 3 mg/kg administered via oral gavage as single dose measured 16 hrs post dose by Western blot method; format: functional, organism-based
How it was run: (§1)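 Mice gavaged in 0.5% MC:0.5% Tween or PEG:D5W 3:1. Spleens dissociated, red cells lysed with ACK, 1 × 10^6 cells lysed with protease inhibitors; 18 μg lysate on 10% gel, blotted, CD74 full length and p8 detected with rat anti-mouse CD74 In-1 and Alexa488 anti-rat IgG, LiCor scan; p8/full-length ratio expressed as percent of reference compound ratio.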

[3] = tested on: Rattus norvegicus; experiment: In vivo inhibition of SPPL2a in Lewis rat assessed as accumulation of CD74/p8 in blood at 1 mg/kg first dose administered via oral gavage followed by second dose after 8 hrs measured 16 hrs post second dose by Western blot method; format: functional, organism-based
How it was run: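 Rat blood (200 μL) red cells lysed with RBC lysis buffer three times, pellet lysed in Tris pH 6.8/NaCl/EDTA/Triton X-100/deoxycholate with protease inhibitors; Western blot for CD74/p8 with affinity-purified antibody specific for rat CD74/p8 at 1:200.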

[4] = tested on: Mus musculus; experiment: Immunomodulatory activity in mouse assessed as reduction in follicular B cells in splenocyte at 3 to 30 mg/kg administered via oral gavage bid at 8 and 16 hrs dosing interval between first and second dose respectively for 11 days measured 16 hrs post last dose on day 12 by flow cytometry; format: functional, organism-based
How it was run: (§2)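 Mice gavaged with compound in 0.5% MC:0.5% Tween or PEG:D5W 3:1. Spleens dissociated in GentleMACS, filtered at 40 μm, ACK red-cell lysis, counted; 1 × 10^6 splenocytes stained 30 min on ice in HBSS/2% FBS/5 mM EDTA with antimouse panels for B-cell subsets (B220, CD21, CD23, IgM, IgD) or dendritic cells (PDCA1, CD11c, MHCII, lineage markers); analyzed on Fortessa flow cytometer.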

[5] = Total plasma concentration in mouse at 30 mg/kg administered via oral gavage measured after 16 hrs post dose by LC/MS/MS analysis; format: ADME, organism-based
How it was run: (§3)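 Mice dosed by oral gavage in 0.5% MC:0.5% Tween or PEG:D5W 3:1. 50 μL blood taken retro-orbitally into LiHep tubes; in chronically dosed animals the trough sample came before the morning dose. Kept on ice, plasma separated by centrifugation at 2823g, 5 min, stored at −20 °C until analysis.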

[6] = Total concentration in Lewis rat blood at 10 mg/kg, po bid after 24 hrs by LC/MS/MS analysis; format: ADME, organism-based; conditions: read-out: Drug uptake
[7] = Total concentration in Lewis rat blood at 1 mg/kg, po bid after 24 hrs by LC/MS/MS analysis; format: ADME, organism-based; conditions: read-out: Drug uptake
[8] = tested on: Mus musculus; experiment: In vivo inhibition of gamma-secretase dependent Notch1 signaling in mouse assessed as effect on Hes1 mRNA level in thymus at 3 to 30 mg/kg, po bid administered at 8 and 16 hrs dosing interval between first and second dose respectively for 11 days measured 16 hrs post last dose on day 12 by RT-PCR analysis; format: organism-based
How it was run: (§4)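 Thymus and jejunum excised into RNALater, 4 °C overnight, washed, frozen at −80 °C; total RNA from 10 mg tissue by MagNA Pure LC; Hes1 measured by TaqMan real-time PCR; significance by two-tailed heteroscedastic Student's t-test.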

[9] = tested on: Mus musculus; experiment: Immunomodulatory activity in mouse assessed as reduction in marginal zone B cells in splenocyte at 3 to 30 mg/kg administered via oral gavage bid at 8 and 16 hrs dosing interval between first and second dose respectively for 11 days measured 16 hrs post last dose on day 12 by flow cytometry; format: functional, organism-based; how it was run: as §2
[10] = tested on: Mus musculus; experiment: In vivo inhibition of SPPL2a in mouse assessed as accumulation of CD74/p8 in splenocyte lysate at 10 mg/kg administered via oral gavage as single dose measured 16 hrs post dose by Western blot method relative to control; format: functional; how it was run: as §1
[11] = tested on: Mus musculus; experiment: Immunomodulatory activity in mouse assessed as reduction in total B cells in splenocyte administered via oral gavage bid at 8 and 16 hrs dosing interval between first and second dose respectively for 11 days measured 16 hrs post last dose on day 12 by B220 staining based flow cytometry; format: functional, cell-based
[12] = Total plasma concentration in mouse at 3 mg/kg administered via oral gavage measured after 16 hrs post dose by LC/MS/MS analysis; format: ADME, organism-based; how it was run: as §3
[13] = Total plasma concentration in mouse at 10 mg/kg administered via oral gavage measured after 16 hrs post dose by LC/MS/MS analysis; format: ADME, organism-based; how it was run: as §3
[14] = tested on: Mus musculus; experiment: In vivo inhibition of SPPL2a in mouse assessed as accumulation of CD74/p8 in splenocyte lysate at 40 mg/kg administered via oral gavage as single dose measured 16 hrs post dose by Western blot method; format: functional, organism-based; how it was run: as §1
[15] = Clearance in Wistar rat at 3 mg/kg, iv by LC/MS/MS analysis; format: ADME, organism-based; conditions: in vivo
[16] = Total concentration in Lewis rat blood at 3 mg/kg, po bid after 24 hrs by LC/MS/MS analysis; format: ADME, organism-based; conditions: read-out: Drug uptake
[17] = tested on: Mus musculus; experiment: In vivo inhibition of SPPL2a in mouse assessed as accumulation of CD74/p8 in splenocyte lysate at 150 mg/kg administered via oral gavage as single dose measured 16 hrs post dose by Western blot method; format: functional, organism-based; how it was run: as §1
[18] = Selectivity ratio of IC50 for human gamma-secretase expressed in HEK293 cells to IC50 for human SPPL2a expressed in HEK293 cells
How it was run: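 HEK293 transiently transfected: SPPL2a arm with human SPPL2a, VP16-TNFα(aa1-76)-NTF and Gal4-luciferase; γ-secretase arm with human Notch1-VP16-Gal4 plus reporter (endogenous γ-secretase). Compound added 3 h after plating, 10 μM–0.3 nM final, triplicate, 24 h at 37 °C; luminescence read. IC50 from concentration vs normalised luminescence; ratio of the two IC50s.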

[19] = Total plasma concentration in mouse at 30 mg/kg, po administered as single dose after 4 hrs by LC/MS/MS analysis; format: ADME, organism-based
[20] = Volume of distribution at steady state in Balb/c mouse at 5 mg/kg, iv by LC/MS/MS analysis; format: ADME, organism-based; conditions: in vivo, read-out: Vdss
[21] = Total plasma concentration in mouse at 100 mg/kg, po administered as single dose after 4 hrs by LC/MS/MS analysis; format: ADME, organism-based
[22] = Half life in Balb/c mouse at 5 mg/kg, iv by LC/MS/MS analysis; format: ADME, organism-based; conditions: in vivo
[23] = tested on: Mus musculus; experiment: In vivo inhibition of mouse gamma-secretase assessed as effect on Hes1 mRNA level in thymus up to 100 mg/kg, po administered as single dose by RT-PCR method; format: organism-based; how it was run: as §4
[24] = Drug uptake in mouse spleen at 30 mg/kg, po administered as single dose after 4 hrs by LC/MS/MS analysis; format: ADME, organism-based; conditions: read-out: Drug uptake
[25] = tested on: Mus musculus; experiment: In vivo inhibition of SPPL2a in mouse assessed as increase in CD74/p8 accumulation in splenocytes at 100 mg/kg, po administered as single dose measured after 4 hrs by Western blot method; format: functional, organism-based

concentration [1]: 66 nM | concentration at 16 h [5]: 136 nM | concentration at 24 h [6]: 1390 nM | concentration at 24 h [7]: 49 nM | concentration at 16 h [12]: 0.8 nM | concentration at 16 h [13]: 11.8 nM | clearance [15]: 6 mL/min/kg | concentration at 24 h [16]: 231 nM
Structure (SMILES): Cc1ncc(F)cc1NC(=O)C[C@H](C(=O)N[C@@H]1C(=O)N2CC3(CC3)CN2C(=O)c2ccccc21)C1CC1
inhibition [2]: inactive | inhibition [3]: Active | Activity [4]: Active | Activity [8]: Non-Toxic | Activity [9]: Active | inhibition in vivo at 10 mg/kg [10]: 50% | Activity [11]: Dose-dependent effect | inhibition [14]: Active

concentration at 4 h [19]: 500 nM | Vd [20]: 1.2 L/kg | concentration at 4 h [21]: 2090 nM | half-life [22]: 42 min | concentration at 4 h [24]: 434 nM
Structure (SMILES): Cc1ccccc1NC(=O)C[C@@H](C)C(=O)N[C@@H]1C(=O)N2CCCN2Cc2ccccc21
inhibition [17]: Active | Ratio IC50 [18]: 52 | Activity [23]: Non-Toxic | Activity [25]: Active
